Screening data (PubChem BioAssay)
ADAM10 inh = inhibitors of human ADAM10. AID 720582. hit rate 0.62% among 370,000. inhibition, % at 7 µM. O14672. recombinant ADAM10, EDANS/DABCYL FRET peptide cleavage, 3 h;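 active = inhibition above a per-campaign cutoff equal to the mean of compounds falling between control-based bounds plus 3 SD, cut at about 20% in these data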;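 note: 0% = DMSO wells while the 100% control is not disclosed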
ADAM17 inh = inhibitors of human ADAM17 | recombinant ADAM17, EDANS/DABCYL FRET peptide cleavage | AID 720648 | P78536 | hit rate 0.83% among 370,000 | inhibition, % at 6.95 µM;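 active = inhibition above the mean of compounds lying between control limits plus 3 SD, set per campaign, cut at about 8.5% in these data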;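 note: 0% = DMSO-only wells as the low control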
NRP1-CendR mod = modulators of CendR peptide binding to human neuropilin-1. hit rate 0.85% among 360,000. O14786. AID 602438. inhibition, % at 25 µM. FAM-RPARPAR peptide binding to NRP-1, fluorescence polarization;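 active = inhibition or corrected inhibition above about 18%, plus a signal ratio from 0.5 to 1.5, limit read from the data, passing the limit was not always enough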
Target sequence (O14786 whole entry, looked up): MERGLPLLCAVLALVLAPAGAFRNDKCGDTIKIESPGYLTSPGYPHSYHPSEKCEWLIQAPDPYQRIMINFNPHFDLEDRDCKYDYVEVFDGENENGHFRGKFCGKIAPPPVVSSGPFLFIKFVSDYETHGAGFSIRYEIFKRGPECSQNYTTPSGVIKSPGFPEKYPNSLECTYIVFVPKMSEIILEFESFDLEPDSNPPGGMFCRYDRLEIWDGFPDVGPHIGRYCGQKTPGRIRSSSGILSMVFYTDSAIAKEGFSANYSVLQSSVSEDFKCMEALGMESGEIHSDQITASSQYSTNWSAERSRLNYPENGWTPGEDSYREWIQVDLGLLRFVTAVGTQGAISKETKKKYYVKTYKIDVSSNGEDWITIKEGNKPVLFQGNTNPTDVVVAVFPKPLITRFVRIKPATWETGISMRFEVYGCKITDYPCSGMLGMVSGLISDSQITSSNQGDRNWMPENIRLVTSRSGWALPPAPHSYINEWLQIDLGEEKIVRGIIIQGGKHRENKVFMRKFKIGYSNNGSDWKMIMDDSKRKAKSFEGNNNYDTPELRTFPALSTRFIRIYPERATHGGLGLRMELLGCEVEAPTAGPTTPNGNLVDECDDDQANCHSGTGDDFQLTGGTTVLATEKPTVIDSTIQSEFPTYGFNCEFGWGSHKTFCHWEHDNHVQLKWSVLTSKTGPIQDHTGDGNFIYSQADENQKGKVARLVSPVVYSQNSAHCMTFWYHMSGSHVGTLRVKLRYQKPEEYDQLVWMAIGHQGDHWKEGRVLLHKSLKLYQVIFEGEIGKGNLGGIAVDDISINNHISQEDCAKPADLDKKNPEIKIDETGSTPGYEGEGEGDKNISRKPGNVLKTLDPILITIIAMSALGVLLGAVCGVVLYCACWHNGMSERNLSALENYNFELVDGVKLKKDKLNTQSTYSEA
CaV13 FRET inh = Primary screen for inhibitors of IQ motif and Ca2+-dependent inactivation inhibitor domain binding in CACNA1D, Förster resonance energy transfer in living cells, … | HEK cells, CFP/YFP FRET ICDI-IQ, plate reader, 10 min; percent FRET-ratio fall versus neutral wells | inhibition, % at 12.3 µM | hit rate 0.098% among 340,000;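 active = mean replicate inhibition of at least 30% and at least 1% of replicates passing that level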;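 note: 0% = median of the neutral control wells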
Arrestin-AP2 inh = human beta-arrestin and AP2 interaction inhibition | inhibition, % at 10 µM | hit rate 0.31% among 340,000 | FITC-arrestin peptide / GST-AP2 beads, flow cytometry; AP2 beta2 appendage carries R879A mutation | AID 504490;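 active = inhibition above a set limit, near 3 SD of compounds lacking own fluorescence, cut at about 54% in these data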;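 note: plate controls were DMSO wells for no effect and 5 µM unlabelled arrestin peptide for full effect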
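Material – AP2 appendage R879A on GSH beads · Buffer or medium – PBS with 0.05% Tween 20 and 0.1% BSA · Probe or stimulus – fluorescein-tagged arrestin peptide at 50 nM final · Incubation – compound with beads 12 min RT, then probe 1 h RT · Detection – high-throughput flow cytometry of beads, ex 488, em 535 nm · Evaluation – percent response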
FAS-TE inh = blocks the thioesterase domain of human fatty acid synthase | P49327 | recombinant FAS-TE, OMFH fluorogenic substrate, fluorescence endpoint | inhibition, % at 15 µM | hit rate 0.67% among 360,000;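 active = compounds whose normalised, plate-corrected inhibition of enzyme fluorescence in the single-dose primary screen is 50% or more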;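 note: 0% = DMSO with enzyme and 100% = substrate without enzyme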
ADAM10 confirm = confirmation of inhibitors of human ADAM10. hit rate 1% among 2,100. AID 743208. shares compounds with ADAM10 inh. inhibition, % at 6.95 µM. ADAM10 QFRET peptide cleavage, EDANS fluorescence;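 active = inhibition above about 20% chosen separately for each screening run, limit read from the data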;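 note: 0% = DMSO wells and 100% = marimastat wells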
ADAM17 counter = counter-screen for ADAM10 exosite inhibitors: inhibitors of human ADAM17; shares compounds with ADAM10 inh; ADAM17 QFRET peptide cleavage, EDANS fluorescence; inhibition, % at 6.95 µM; hit rate 0.5% among 2,100;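 active = mean triplicate inhibition above the solvent-only control wells' mean plus 3 SD, cut at about 12% in these data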;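 note: 0% = DMSO wells and 100% = marimastat wells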
The depositor's hits bear a star. Rows were chosen to be rich in hits. Some 2.9% of all compounds tested hit in one or more screens of this group.

How did CC(Oc1ccc(Br)cc1)C(=O)Nc1cc(Cl)ccc1N1CCN(C)CC1 (centres undefined) do in these assays?
ADAM10 inh: 20*; ADAM17 inh: 5; NRP1-CendR mod: -1; CaV13 FRET inh: -6; Arrestin-AP2 inh: 2; FAS-TE inh: 19; ADAM10 confirm: 1; ADAM17 counter: 0

Results for O=C(O)CCC(=O)Nc1cccc2cccnc12 ?
ADAM10 inh: -10; ADAM17 inh: -1; NRP1-CendR mod: 7; CaV13 FRET inh: 13; Arrestin-AP2 inh: 13; FAS-TE inh: -6

How did Cc1ccc(NC(=O)c2ccc(CSc3nccc(C)n3)cc2)cc1 do in these assays?
ADAM10 inh: 22*; ADAM17 inh: -2; NRP1-CendR mod: 13; Arrestin-AP2 inh: -5; FAS-TE inh: 15; ADAM10 confirm: 3; ADAM17 counter: 0

How did CC(C)(C)OC(=O)NC(=NCCCc1cn(CC(=O)N2CCN(C(=O)OC(C)(C)C)CC2)nn1)NC(=O)OC(C)(C)C do in these assays?
ADAM10 inh: -1; ADAM17 inh: -5; NRP1-CendR mod: 8; CaV13 FRET inh: -11; Arrestin-AP2 inh: 1; FAS-TE inh: -1

Results for Cc1ccccc1NC(=O)CSc1ccc(-c2ccc(-n3cccn3)cc2)nn1 ?
ADAM10 inh: -9; ADAM17 inh: -3; NRP1-CendR mod: -1; CaV13 FRET inh: -2; Arrestin-AP2 inh: 12; FAS-TE inh: -7

How did CC(NC(=O)c1ccc(Cn2cc([N+](=O)[O-])cn2)cc1)c1ccccc1 (centres undefined) do in these assays?
ADAM10 inh: 4; ADAM17 inh: 3; NRP1-CendR mod: -10; CaV13 FRET inh: -4; Arrestin-AP2 inh: -3; FAS-TE inh: -2

How did CCCn1c(C(CO)Nc2nc(-c3cccc(Br)c3)cs2)nc2ccccc21 (centres undefined) do in these assays?
ADAM10 inh: 22*; ADAM17 inh: 9; NRP1-CendR mod: -1; CaV13 FRET inh: -5; Arrestin-AP2 inh: -4; FAS-TE inh: 11; ADAM10 confirm: 10; ADAM17 counter: 3

Results for FC(F)(F)c1ccccc1Cn1ccc2ccc(-c3ccc4ccn(Cc5ccccc5)c4c3)cc21 ?
ADAM10 inh: -20; ADAM17 inh: -10

How did CCOC(=O)N1C2=NC(C(=O)OC)=C(C(=O)OC)[C@@H]3N(C)c4ccccc4[C@]23C[C@H]1C(=O)OC do in these assays?
ADAM10 inh: -3; ADAM17 inh: -3; NRP1-CendR mod: -8; CaV13 FRET inh: -11; Arrestin-AP2 inh: 0; FAS-TE inh: -12

What do the screens show for `CC(C)NC(=O)c1c(CSc2ccc(Cl)cc2)noc1C(=O)NCc1ccccc1`?
ADAM10 inh: 22*; ADAM17 inh: 5; NRP1-CendR mod: 13; CaV13 FRET inh: -4; Arrestin-AP2 inh: 2; FAS-TE inh: 16; ADAM10 confirm: 3; ADAM17 counter: 2

What do the screens show for `Cc1ccc(S(=O)(=O)N(C)C)cc1NC(=S)NNC(=O)C1CC1`?
ADAM10 inh: 20*; ADAM17 inh: -2; NRP1-CendR mod: 2; CaV13 FRET inh: -4; Arrestin-AP2 inh: 15; FAS-TE inh: -12; ADAM10 confirm: 0; ADAM17 counter: 0

How did O=C(c1ccc(C(=O)N2CCOCC2)s1)N1CCOCC1 do in these assays?
ADAM10 inh: -8; ADAM17 inh: -3; NRP1-CendR mod: 0; CaV13 FRET inh: -4; Arrestin-AP2 inh: -2; FAS-TE inh: -5

What do the screens show for `O=C(NC(Cc1c[nH]c2ccccc12)C(=O)O)c1cccs1` (centres undefined)?
ADAM10 inh: 6; ADAM17 inh: 2; NRP1-CendR mod: 8; CaV13 FRET inh: -2; Arrestin-AP2 inh: -15; FAS-TE inh: -6

Results for COc1cc(NC(=O)C2(C)CCN2C(C)C)cc(OC)c1OC (centres undefined) ?
ADAM10 inh: -14; ADAM17 inh: -4; NRP1-CendR mod: -2; CaV13 FRET inh: -7; FAS-TE inh: 0

What do the screens show for `C[C@@H]1CN([C@@H](C)CO)S(=O)(=O)c2ccc(Br)cc2O[C@H]1CN(C)Cc1ccccn1`?
ADAM10 inh: -7; ADAM17 inh: 1; NRP1-CendR mod: 2; CaV13 FRET inh: -4; FAS-TE inh: -3

What do the screens show for `COc1cc(S(=O)(=O)N2CCC(O)(c3cccc(C(F)(F)F)c3)CC2)ccc1-n1cnnn1`?
ADAM10 inh: 2; ADAM17 inh: 0; NRP1-CendR mod: 6; CaV13 FRET inh: -4; Arrestin-AP2 inh: 2; FAS-TE inh: 8

Results for COc1ccc(C)cc1NS(=O)(=O)c1ccc(NC(=O)CN(c2cc([N+](=O)[O-])ccc2C)S(C)(=O)=O)cc1 ?
ADAM10 inh: 23*; ADAM17 inh: 9.1*; NRP1-CendR mod: -3; CaV13 FRET inh: -4; Arrestin-AP2 inh: 29; FAS-TE inh: 32; ADAM10 confirm: 5; ADAM17 counter: 1

How did COc1ccccc1C(=O)N1CCN(C(=O)[C@H](CCc2ccccc2)NC(=O)[C@H]2O[C@@H](n3cnc4c(N)ncnc43)[C@H](O)[C@@H]2O)CC1 do in these assays?
ADAM10 inh: -6; ADAM17 inh: -4; CaV13 FRET inh: -2

Results for COc1ccc(N2CCN(CCNS(=O)(=O)c3ccc(C)cc3)CC2)cc1 ?
ADAM10 inh: 86*; ADAM17 inh: 3; NRP1-CendR mod: -1; CaV13 FRET inh: -4; Arrestin-AP2 inh: 6; FAS-TE inh: 0; ADAM10 confirm: 2; ADAM17 counter: 2

What do the screens show for `CCOC(=O)[C@@H]1[C@H]2COc3ccccc3[C@H]2N2C(=O)N(c3cccc(Cl)c3)C(=O)[C@@]12C`?
NRP1-CendR mod: 5; Arrestin-AP2 inh: 9; FAS-TE inh: 19

What do the screens show for `N#Cc1c(NC(=O)CCn2cnc3ccccc3c2=O)oc(-c2ccccc2)c1-c1ccccc1`?
ADAM10 inh: 20*; ADAM17 inh: 7; NRP1-CendR mod: -1; Arrestin-AP2 inh: -2; FAS-TE inh: 18; ADAM10 confirm: 16; ADAM17 counter: 6

Results for O=C(O)c1ccccc1NS(=O)(=O)c1cccc2cccnc12 ?
ADAM10 inh: 22*; ADAM17 inh: 0; NRP1-CendR mod: 0; CaV13 FRET inh: -7; Arrestin-AP2 inh: 5; FAS-TE inh: -3; ADAM10 confirm: -1; ADAM17 counter: 0

How did Cc1ccc(C)c(S(=O)(=O)N2CCC(c3nc4c(nnn4Cc4ccc5c(c4)OCCO5)c(=O)[nH]3)CC2)c1 do in these assays?
ADAM10 inh: 24*; ADAM17 inh: 5; NRP1-CendR mod: 2; CaV13 FRET inh: -15; Arrestin-AP2 inh: 0; FAS-TE inh: 70*; ADAM10 confirm: 11; ADAM17 counter: 3
